Reference: ChEMBL document CHEMBL1130014, “Mixed bis(thiosemicarbazone) ligands for the preparation of copper radiopharmaceuticals: synthesis and evaluation of tetradentate ligands containing two dissimilar thiosemicarbazone functions” (J Med Chem, 1997)

Key:
Rattus norvegicus [1] = species on record: Rattus norvegicus; assay: […] uptake of compound was determined in rat brain at 1 min following femoral injection of radiotracer; type: functional
Method in brief: (§1)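 Sprague–Dawley rats under ether anesthesia received the ⁶⁷Cu complex (~2 µCi in 0.2 mL) into the femoral vein. Dosing solution was saline with ca. 5% ethanol and ≤0.5% DMSO, filtered at 0.2 µm, with radiochemical purity by silica TLC (ethanol). Organ radioactivity is expressed as % injected dose per organ. Mean ± SD, three rats per time point.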

Rattus norvegicus [2] = species on record: Rattus norvegicus; assay: […] uptake of compound was determined in rat brain at 120 min following femoral injection of radiotracer; type: functional; method in brief: as §1
Rattus norvegicus [3] = species on record: Rattus norvegicus; assay: […] uptake of compound was determined in rat brain at 5 min following femoral injection of radiotracer; type: functional; method in brief: as §1
Rattus norvegicus [4] = species on record: Rattus norvegicus; assay: […] uptake of compound was determined in rat heart at 1 min following femoral injection of radiotracer; type: functional, Myocardium; method in brief: as §1
Rattus norvegicus [5] = species on record: Rattus norvegicus; assay: […] uptake of compound was determined in rat heart at 120 min following femoral injection of radiotracer; type: functional, Myocardium; method in brief: as §1
Rattus norvegicus [6] = species on record: Rattus norvegicus; assay: […] uptake of compound was determined in rat heart at 5 min following femoral injection of radiotracer; type: functional, Myocardium; method in brief: as §1
Albumin = Albumin (Homo sapiens, UniProt P02768); assay: Binding of compound in order to assess the amount of free (non-albumin-associated) radiotracer present in solutions of human serum albumin (35 mg/mL saline)
Sequence of Albumin (P02768 whole entry): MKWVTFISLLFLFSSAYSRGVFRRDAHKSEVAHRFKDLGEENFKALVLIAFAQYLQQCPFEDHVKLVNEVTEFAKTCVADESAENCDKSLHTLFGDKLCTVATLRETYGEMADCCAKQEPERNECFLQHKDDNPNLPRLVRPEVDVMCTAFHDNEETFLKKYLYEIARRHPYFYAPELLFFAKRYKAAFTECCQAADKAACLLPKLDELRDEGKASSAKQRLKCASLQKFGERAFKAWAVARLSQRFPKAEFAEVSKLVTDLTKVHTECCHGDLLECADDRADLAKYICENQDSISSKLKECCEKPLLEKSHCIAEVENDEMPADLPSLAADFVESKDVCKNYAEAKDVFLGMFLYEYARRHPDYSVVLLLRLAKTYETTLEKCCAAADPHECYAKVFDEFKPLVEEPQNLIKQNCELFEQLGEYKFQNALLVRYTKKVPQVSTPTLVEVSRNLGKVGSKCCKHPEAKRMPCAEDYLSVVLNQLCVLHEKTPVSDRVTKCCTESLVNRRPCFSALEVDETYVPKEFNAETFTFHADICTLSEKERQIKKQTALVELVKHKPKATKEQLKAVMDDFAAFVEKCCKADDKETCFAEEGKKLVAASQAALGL
Method in brief: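 ⁶⁷Cu complex (1–2 µL per 1 mL) mixed into freshly prepared albumin in normal saline. Within 2 min, loaded into 30,000 Da NMWL centrifugal ultrafilters and spun at once at 1000g, 20 min, 20 °C, 45° fixed-angle rotor. Filtrate and unfiltered solution γ-counted. Free % is the protein filtrate/unfiltered ratio divided by the same ratio in protein-free saline, ×100. Mean ± SD of 6–12 measurements.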

[7] = biological target: Serum albumin (Canis lupus familiaris) (UniProt P49822); assay: Binding of compound in order to assess the amount of free (non-albumin-associated) radiotracer present in solutions of dog serum albumin (35 mg/mL saline)
Sequence of Serum albumin (Canis lupus familiaris) (P49822 whole entry, looked up): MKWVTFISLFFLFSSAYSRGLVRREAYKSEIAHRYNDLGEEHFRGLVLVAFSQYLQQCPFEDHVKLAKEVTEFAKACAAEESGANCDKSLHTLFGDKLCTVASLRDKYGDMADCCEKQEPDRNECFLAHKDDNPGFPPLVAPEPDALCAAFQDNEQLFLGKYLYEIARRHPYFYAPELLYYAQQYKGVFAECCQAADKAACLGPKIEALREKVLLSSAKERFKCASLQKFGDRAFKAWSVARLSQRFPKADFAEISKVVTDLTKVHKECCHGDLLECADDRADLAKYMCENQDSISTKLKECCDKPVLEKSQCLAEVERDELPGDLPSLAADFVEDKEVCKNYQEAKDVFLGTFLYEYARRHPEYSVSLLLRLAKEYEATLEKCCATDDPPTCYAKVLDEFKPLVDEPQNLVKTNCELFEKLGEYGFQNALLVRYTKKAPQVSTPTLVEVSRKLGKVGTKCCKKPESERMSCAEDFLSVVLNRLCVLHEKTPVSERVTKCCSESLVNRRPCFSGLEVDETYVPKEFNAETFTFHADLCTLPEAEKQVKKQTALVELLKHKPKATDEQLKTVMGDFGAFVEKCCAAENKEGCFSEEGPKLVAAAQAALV

| Compound | Dose (Rattus norvegicus [1]) [%] | Dose (Rattus norvegicus [2]) [%] | Dose (Rattus norvegicus [3]) [%] | Dose (Rattus norvegicus [4]) [%] | Dose (Rattus norvegicus [5]) [%] | Dose (Rattus norvegicus [6]) [%] | Free complex (Albumin) [%] | Free complex [7] [%] |
| --- | --- | --- | --- | --- | --- | --- | --- | --- |
| C/N=C(\S)N/N=C/C(C)=N/N=C(/N)S | 1.4 | 1.1 | 1.37 | 2.73 | 2.03 | 2.44 |  |  |
| C/N=C(\S)N/N=C(C)/C=N/N=C(/N)S | 1.72 | 1.67 | 1.81 | 2.84 | 2.59 | 2.86 |  |  |
| C/N=C(\S)N/N=C/C(C)=N/N/C(S)=N/C | 3 | 3.2 | 3 | 2.7 | 3.3 | 3.4 |  |  |
| CC(/C=N/N=C(\S)N(C)C)=N\N=C(/S)N(C)C | 3.1 |  | 2.2 | 0.97 |  | 0.43 |  |  |
| C/N=C(\S)N/N=C(C)/C=N/N=C(\S)N(C)C | 2.76 | 1.63 | 1.8 | 1.43 | 0.89 | 1.27 |  |  |
| CC(/C=N/N=C(\S)N(C)C)=N\N=C(\N)S | 2.79 | 1.98 | 1.97 | 1.59 | 1.05 | 1.23 |  |  |
| CC(/C=N/N=C(/N)S)=N\N=C(\N)S [PYRUVALDEHYDE BIS(THIOSEMICARBAZONE)(PTS)] | 0.46 |  | 0.29 | 2.8 |  | 2.3 |  |  |
| Copper complex of Propane-1,2-diylidene-N-amino-methylaminomethanethione-N-amino-dimethylaminomethanethione |  |  |  |  |  |  | 5.4 | 25.7 |
| Copper complex of Propane-1,2-diylidene-N-thiourea-N-amino-dimethylaminomethanethione |  |  |  |  |  |  | 17.2 | 57.6 |
| Copper complex of Propane-1,2-diylidene-N-thiourea-N-amino-methylaminomethanethione [listing 1 of 2 here] |  |  |  |  |  |  | 10.4 | 57.4 |
| Copper complex of Propane-1,2-diylidene-N-thiourea-N-amino-methylaminomethanethione [listing 2 of 2 here] |  |  |  |  |  |  | 8.6 | 46.5 |
| Propyl glyoxal bis(thiosemicarbazone)(67Cu-n-PrTS) |  |  |  |  |  |  | 37 | 30.3 |
